ChEMBL document CHEMBL4038284, “Synthesis of novel quinoline-based 4,5-dihydro-1H-pyrazoles as potential anticancer, antifungal, antibacterial and antiprotozoal agents” (Eur J Med Chem, 2017)
Values after ≈ are worked out from the molar mass of the structure shown.

Columns and labels:
Neisseria gonorrhoeae = experiment: Antibacterial activity against beta lactamase positive Neisseria gonorrhoeae ATCC 31426 by oxidase test; format: functional
Outline: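 Agar dilution MIC on GC agar with 1% isovitalex containing increasing compound concentrations. Plates inoculated with about 1×10^4 CFU (5 µL). MIC is the lowest concentration that inhibited growth, with growth confirmed by oxidase test. Run in duplicate, repeated at least three times.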

Klebsiella pneumoniae [1] = experiment: Antibacterial activity against ESBL positive Klebsiella pneumoniae ATCC 700603 after 24 hrs by resazurin dye based microdilution assay; format: functional; settings: Klebsiella pneumoniae, 700603, 24 h
Outline: (§1)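 MIC taken as the lowest concentration giving visible inhibition and/or by resazurin (1 mg/mL). Gentamicin was the control. Run in duplicate, repeated at least three times.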

Leishmania panamensis = experiment: Antileshmanial activity against EpiR/GFP fused Leishmania panamensis MHOM/CO/87/UA140 intracellular amastigotes infected in human […] cells after 72 hrs by flow cytometric method; format: functional, cell-based; settings: MHOM/CO/87/UA140, 72 h
Outline: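 PMA-treated U-937 cells (3 × 10^5 cells/mL) infected with stationary-phase GFP L. panamensis promastigotes (15:1), 3 h at 34 °C, then washed. After 24 h, compounds added at 50, 12.5, 3.125 and 0.78 µg/mL for 72 h at 37 °C. EC50 by Probit; triplicate, two experiments.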

Trypanosoma cruzi = experiment: Antitrypanosomal activity against Trypanosoma cruzi Tulahuen intracellular amastigote harboring LacZ infected in human U937 cells after 72 hrs by CPRG/Nonidet reagent based spectrophotometric method; format: functional, cell-based; settings: U-937, 72 h
Outline: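 U-937 cells at 2.5 × 10^5 cells/mL in RPMI-1640 with 10% serum and 0.1 µg/mL PMA were infected with β-galactosidase-transfected Tulahuen epimastigotes at 5 parasites per cell. Infected cells were exposed to 50, 12.5, 3.125 and 0.78 µg/mL for 72 h. CPRG (100 uM) and 0.1% Nonidet P-40 were added for 3 h, read at 570 nm. EC50 by Probit. Triplicate, at least two experiments; benznidazole as reference.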

Candida albicans [2] = experiment: Growth inhibition of Candida albicans ATCC 10231 at 125 ug/ml incubated for 48 hrs under dark condition by broth microdilution method relative to control; format: functional; settings: ATCC 10231, 48 h, read-out: GI
Outline: (§2)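 CLSI M27-A3 broth microdilution in RPMI-1640, DMSO ≤1%. Inoculum 1-5 × 10^3 CFU/mL. Incubated 48 h at 30 °C, dark. % inhibition = 100 − (OD405 test − sterility control)/(OD405 growth control − sterility control), with growth and sterility control wells. Triplicate.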

Candida albicans [3] = experiment: Antifungal activity against Candida albicans ATCC 10231 incubated for 48 hrs under dark condition by broth microdilution method; format: functional; settings: ATCC 10231, 48 h
Outline: (§3)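 CLSI M27-A3 broth microdilution in RPMI-1640, DMSO ≤1%, compounds at 250-0.98 µg/mL final. Inoculum 1-5 × 10^3 CFU/mL. Incubated 48 h at 30 °C in a moist dark chamber, read at OD405. MIC80 and MIC50 taken from % inhibition dose-response curves (mean ± SEM, triplicate). Amphotericin B was the positive control.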

Cryptococcus neoformans [4] = experiment: Growth inhibition of Cryptococcus neoformans ATCC 32264 at 250 ug/ml incubated for 48 hrs under dark condition by broth microdilution method relative to control; format: functional; settings: ATCC 32264, 48 h, read-out: GI; outline: as §2
Cryptococcus neoformans [5] = experiment: Growth inhibition of Cryptococcus neoformans ATCC 32264 at 62.5 ug/ml incubated for 48 hrs under dark condition by broth microdilution method relative to control; format: functional; settings: ATCC 32264, 48 h, read-out: GI; outline: as §2
Escherichia coli = experiment: Antibacterial activity against Escherichia coli ATCC 25922 after 24 hrs by resazurin dye based microdilution assay; format: functional; settings: ATCC 25922, 24 h; outline: as §1
Candida albicans [6] = experiment: Growth inhibition of Candida albicans ATCC 10231 at 62.5 ug/ml incubated for 48 hrs under dark condition by broth microdilution method relative to control; format: functional; settings: ATCC 10231, 48 h, read-out: GI; outline: as §2
Cryptococcus neoformans [7] = experiment: Antifungal activity against Cryptococcus neoformans ATCC 32264 incubated for 48 hrs under dark condition by broth microdilution method; format: functional; settings: ATCC 32264, 48 h; outline: as §3
Cryptococcus neoformans [8] = experiment: Growth inhibition of Cryptococcus neoformans ATCC 32264 at 3.4 ug/ml incubated for 48 hrs under dark condition by broth microdilution method relative to control; format: functional; settings: ATCC 32264, 48 h, read-out: GI
Candida albicans [9] = experiment: Growth inhibition of Candida albicans ATCC 10231 at 3.4 ug/ml incubated for 48 hrs under dark condition by broth microdilution method relative to control; format: functional; settings: ATCC 10231, 48 h, read-out: GI
U-937 = experiment: Cytotoxicity against human U937 cells after 72 hrs by MTT assay; format: cell-based; settings: u-937, 72 h
Outline: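 Exponentially growing U-937 at 1 × 10^5 cells/mL in RPMI-1640 with 10% FBS were exposed to 200, 50, 12.5 and 3.125 µg/mL for 72 h at 37 °C, 5% CO2. MTT for 3 h, stopped with isopropanol/SDS, formazan read at 570 nm, blank-corrected. LC50 by Probit from % viability against untreated cells. Triplicate, at least two independent experiments.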

Candida albicans [10] = experiment: Growth inhibition of Candida albicans ATCC 10231 at 250 ug/ml incubated for 48 hrs under dark condition by broth microdilution method relative to control; format: functional; settings: ATCC 10231, 48 h, read-out: GI; outline: as §2
Candida albicans [11] = experiment: Growth inhibition of Candida albicans ATCC 10231 at 15.62 ug/ml incubated for 48 hrs under dark condition by broth microdilution method relative to control; format: functional; settings: ATCC 10231, 48 h, read-out: GI; outline: as §2
Candida albicans [12] = experiment: Growth inhibition of Candida albicans ATCC 10231 at 7.8 ug/ml incubated for 48 hrs under dark condition by broth microdilution method relative to control; format: functional; settings: ATCC 10231, 48 h, read-out: GI; outline: as §2
Cryptococcus neoformans [13] = experiment: Growth inhibition of Cryptococcus neoformans ATCC 32264 at 15.62 ug/ml incubated for 48 hrs under dark condition by broth microdilution method relative to control; format: functional; settings: ATCC 32264, 48 h, read-out: GI; outline: as §2
Plasmodium falciparum = experiment: Antiplasmodial activity against chloroquine-sensitive Plasmodium falciparum 3D7 assessed as reduction in parasitic LDH activity after 48 hrs by Malstat reagent based […] method; format: functional; settings: 3D7, 48 h
Outline: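 Unsynchronized P. falciparum 3D7 at 0.5% parasitemia and 1% hematocrit in RPMI with 3% Albumax II. Exposed to 100, 25, 6.25 and 1.56 µg/mL for 48 h at 37 °C under 90% N2/5% CO2/5% O2. After three freeze-thaw cycles, LDH measured with Malstat and NBT/PES, 1 h in the dark, read at 650 nm. IC50 by Probit; triplicate, ≥2 experiments.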

Cryptococcus neoformans [14] = experiment: Growth inhibition of Cryptococcus neoformans ATCC 32264 at 31.25 ug/ml incubated for 48 hrs under dark condition by broth microdilution method relative to control; format: functional; settings: ATCC 32264, 48 h, read-out: GI; outline: as §2
Staphylococcus aureus [15] = experiment: Antibacterial activity against vancomycin-intermediate Staphylococcus aureus after 24 hrs by resazurin dye based microdilution assay; format: functional; outline: as §1
Candida albicans [16] = experiment: Growth inhibition of Candida albicans ATCC 10231 at 31.25 ug/ml incubated for 48 hrs under dark condition by broth microdilution method relative to control; format: functional; settings: ATCC 10231, 48 h, read-out: GI; outline: as §2
Staphylococcus aureus [17] = experiment: Antibacterial activity against methicillin-resistant Staphylococcus aureus ATCC 43300 after 24 hrs by resazurin dye based microdilution assay; format: functional; settings: ATCC 43300, 24 h
Outline: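 Broth microdilution in Mueller Hinton broth, inoculum 5 × 10^5 – 8 × 10^5. Compound stocks diluted in MHB with 5% DMSO and 0.1% Tween 80. Incubation 24 h at 35-37 °C. MIC is the lowest concentration with visible growth inhibition and/or by resazurin (1 mg/mL) read-out. Gentamicin as control. Run in duplicate, replicated at least three times.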

Cryptococcus neoformans [18] = experiment: Growth inhibition of Cryptococcus neoformans ATCC 32264 at 125 ug/ml incubated for 48 hrs under dark condition by broth microdilution method relative to control; format: functional; settings: ATCC 32264, 48 h, read-out: GI; outline: as §2
Klebsiella pneumoniae [19] = experiment: Antibacterial activity against carbapenemase positive Klebsiella pneumoniae BAA 1705 after 24 hrs by resazurin dye based microdilution assay; format: functional; settings: BAA 1705, 24 h; outline: as §1
Cryptococcus neoformans [20] = experiment: Growth inhibition of Cryptococcus neoformans ATCC 32264 at 7.8 ug/ml incubated for 48 hrs under dark condition by broth microdilution method relative to control; format: functional; settings: ATCC 32264, 48 h, read-out: GI; outline: as §2
Pseudomonas aeruginosa = experiment: Antibacterial activity against Pseudomonas aeruginosa ATCC 27853 after 24 hrs by resazurin dye based microdilution assay; format: functional; settings: ATCC 27853, 24 h; outline: as §1
Staphylococcus aureus [21] = experiment: Antibacterial activity against methicillin-sensitive Staphylococcus aureus ATCC 25923 after 24 hrs by resazurin dye based microdilution assay; format: functional; settings: ATCC 25923, 24 h; outline: as §1

| SMILES | MIC (Neisseria gonorrhoeae) [µg/mL] | MIC (Klebsiella pneumoniae [1]) [µg/mL] | EC50 (Leishmania panamensis) [µg/mL] | EC50 (Trypanosoma cruzi) [µg/mL] | inhibition of growth at 125 µg/mL (Candida albicans [2]) [%] | MIC50 (Candida albicans [3]) [µg/mL] | MIC80 (Candida albicans [3]) [µg/mL] | inhibition of growth at 250 µg/mL (Cryptococcus neoformans [4]) [%] | inhibition of growth at 62.5 µg/mL (Cryptococcus neoformans [5]) [%] | MIC (Escherichia coli) [µg/mL] | inhibition of growth at 62.5 µg/mL (Candida albicans [6]) [%] | MIC50 (Cryptococcus neoformans [7]) [µg/mL] | MIC80 (Cryptococcus neoformans [7]) [µg/mL] | inhibition of growth at 3.4 µg/mL (Cryptococcus neoformans [8]) [%] | inhibition of growth at 3.4 µg/mL (Candida albicans [9]) [%] | LC50 (U-937) [µg/mL] | inhibition of growth at 250 µg/mL (Candida albicans [10]) [%] | inhibition of growth at 15.62 µg/mL (Candida albicans [11]) [%] | inhibition of growth at 7.8 µg/mL (Candida albicans [12]) [%] | inhibition of growth at 15.62 µg/mL (Cryptococcus neoformans [13]) [%] | also measured |
| --- | --- | --- | --- | --- | --- | --- | --- | --- | --- | --- | --- | --- | --- | --- | --- | --- | --- | --- | --- | --- | --- |
| COc1cc(C2=NN(C(C)=O)C(c3cccc(Nc4ccnc5cc(Cl)ccc45)c3)C2)cc(OC)c1OC (stereo not given) | 31.2 (≈ 58.8 µM) | > 1000 | 1.96 (≈ 3.69 µM) | 4.08 (≈ 7.68 µM) | 37.3 | 250 (≈ 471 µM) | ≥ 250 | 53.1 | 13.3 | > 1000 | 12.8 | 250 (≈ 471 µM) | ≥ 250 | 4.02 | 0 | 5.1 (≈ 9.6 µM) | 53.8 | 6.96 | 1.46 | 9.86 | EC50 (Plasmodium falciparum): 22.9 µg/mL (≈ 43.2 µM); inhibition of growth at 31.25 µg/mL (Cryptococcus neoformans [14]): 10.2%; MIC (Staphylococcus aureus [15]): > 1000 µg/mL; inhibition of growth at 31.25 µg/mL (Candida albicans [16]): 8.42%; MIC (Staphylococcus aureus [17]): > 1000 µg/mL; inhibition of growth at 125 µg/mL (Cryptococcus neoformans [18]): 23.1%; MIC (Klebsiella pneumoniae [19]): > 1000 µg/mL; inhibition of growth at 7.8 µg/mL (Cryptococcus neoformans [20]): 5.61%; MIC (Pseudomonas aeruginosa): > 1000 µg/mL; MIC (Staphylococcus aureus [21]): > 1000 µg/mL |
| COc1ccc(C2=NN(c3cc(Cl)cc(Cl)c3)C(c3cccc(Nc4ccnc5cc(Cl)ccc45)c3)C2)cc1 (stereo not given) | > 1000 | > 1000 | 12.6 (≈ 22 µM) | 31 (≈ 54.1 µM) | 10.3 | ≥ 250 | ≥ 250 | 43 | 6.18 | > 1000 | 9.34 | ≥ 250 | ≥ 250 | 0 | 1.02 | > 200 | 27.9 | 1.75 | 1.72 | 2.11 | EC50 (Plasmodium falciparum): 10.4 µg/mL (≈ 18.1 µM); inhibition of growth at 31.25 µg/mL (Cryptococcus neoformans [14]): 3.09%; MIC (Staphylococcus aureus [15]): > 1000 µg/mL; inhibition of growth at 31.25 µg/mL (Candida albicans [16]): 5.03%; MIC (Staphylococcus aureus [17]): > 1000 µg/mL; inhibition of growth at 125 µg/mL (Cryptococcus neoformans [18]): 10.2%; MIC (Klebsiella pneumoniae [19]): > 1000 µg/mL; inhibition of growth at 7.8 µg/mL (Cryptococcus neoformans [20]): 0%; MIC (Pseudomonas aeruginosa): > 1000 µg/mL; MIC (Staphylococcus aureus [21]): > 1000 µg/mL |
